Assay results from PMC4377161 (Molecular cancer therapeutics, 2014).
Entries after “also recorded” stand apart in the source; their conditions may differ.

Experiments:
[1] = system: mutant V600EB-Raf melanoma; settings: cited from earlier work
melanoma cells = test: MTS cell viability, melanoma cell lines; format: cell-based, human
Summary of the method: (§1)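 Melanoma lines (WM35, SbCl2, WM115, WM278.1, SK-MEL-24, 1205 Lu, UACC 903) and normal cells (FOM103 melanocytes, FF2441 fibroblasts, foreskin keratinocytes) seeded at 5×10^3 cells/well in 96-well plates. Exposed to DMSO vehicle or 0.62–40 µmol/L test compound for 24, 48 or 72 h, then MTS read. IC50 from three independent experiments per line, averaged across each group.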

cannabinoid receptor CB1 = settings: cited from earlier work
MiA PaCa-2 = test: MTS cell viability, MiA PaCa-2 pancreas cancer; format: cell-based; settings: read-out: IC50, Other cancer types, 24 h
Summary of the method: (§2)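 Cells kept in DMEM with 1% Glutamax and 10% FBS at 37°C, 5% CO2. Seeded at 5×10^3 cells/well in 96-well plates and grown before treatment. Treated with DMSO vehicle or 0.62 to 40 µmol/L test compound for 24, 48 or 72 h. Viability read by MTS. IC50 per cell line derived from three independent experiments by curve fitting.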

PI3K/Akt pathway = test: Western blot of pathway signaling, PI3K/Akt; format: cell-based, human; settings: 3 to 6 µmol/L for 3 to 24 hours, UACC 903 and 1205 Lu
Summary of the method: (§3)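 1.5×10^6 melanoma cells plated in 100 mm dishes. After 48 h, treated with 3–6 µmol/L test compound for 3 to 24 h, then lysed in RIPA and immunoblotted with ECL detection; α-enolase as loading control. Probes: MAPK, phospho-Erk1/2 (Thr202/Tyr204) and total Erk1/2; PI3K/Akt, phospho-Akt (Ser473), total Akt, phospho-PRAS40 (Thr246), phospho-p70S6K (Thr389); STAT3, phospho-Stat3 (Tyr705), total Stat3.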

A-549 = test: MTS cell viability, A-549 lung cancer; format: cell-based; settings: read-out: IC50, Other cancer types, 24 h
Summary of the method: as §2

[2] = system: 1205 Lu xenografted melanoma tumors; test: Xenograft tumor growth, 1205 Lu; format: in vivo, Athymic Nude-Foxn1nu mice; settings: 1205 Lu xenograft, 5–7.5 mg/kg i.p. daily, versus DMSO vehicle control
Summary of the method: (§4)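 Female Athymic Nude-Foxn1nu mice, 3–4 weeks old, injected s.c. above both rib cages with 1×10^6 UACC 903 or 1205 Lu cells in 0.2 mL DMEM with 10% FBS and 1% Glutamax. At day 6, with 50–75 mm3 tumors, mice randomized (5 mice/group, 2 tumors/mouse). Dosed i.p. daily for 3–4 weeks with DMSO vehicle or […] test compound, depending on cell line. Tumor size and body weight measured every 2 days.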

HT-1080 = test: MTS cell viability, HT-1080 fibrosarcoma; format: cell-based; settings: read-out: IC50, Other cancer types, 24 h
Summary of the method: as §2

STAT3 pathway = test: Western blot of pathway signaling, STAT3; format: cell-based, human; settings: UACC 903 and 1205 Lu
Summary of the method: as §3

pAkt (Ser473) = test: Western blot of size and time matched tumor lysates, pAkt; format: in vivo, nude mice; settings: days 11, 13 and 15, 7.5 mg/kg i.p. daily from day 6, versus DMSO
Summary of the method: (§5)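 Same size- and time-matched UACC 903 s.c. tumors in nude mice: 7.5 mg/kg test compound or DMSO vehicle given i.p. daily from day 6. Lysates from tumors harvested at days 11, 13 and 15 immunoblotted for pAkt (Ser473) or pStat3 (Tyr705), compared with vehicle-treated tumors.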

HCT-116 = test: MTS cell viability, HCT-116 colon cancer; format: cell-based; settings: read-out: IC50, Other cancer types, 24 h
Summary of the method: as §2

HT-29 = test: MTS cell viability, HT-29 colon cancer; format: cell-based; settings: read-out: IC50, Other cancer types, 24 h
Summary of the method: as §2

[3] = system: UACC 903 xenografted melanoma tumors; test: Xenograft tumor growth, UACC 903; format: in vivo, Athymic Nude-Foxn1nu mice; settings: UACC 903 xenograft, 5–7.5 mg/kg i.p. daily, versus DMSO vehicle control
Summary of the method: as §4

Toxicity assessment = format: in vivo; settings: Swiss Webster mice; for blood markers of major organ function (ALP, ALT, AST, CK, CREA, GLU): 10 mg/kg i.p. daily
Summary of the method: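 Swiss Webster mice (n=5) given 5 or 10 mg/kg test compound i.p. daily for 22 days and weighed daily. At termination, blood taken by cardiac puncture into lithium heparin serum separator tubes for ALP, ALT, AST, CK, creatinine and glucose. On day 22 liver, spleen, kidney, intestine, lung and heart were formalin-fixed, paraffin-embedded, H&E stained and examined microscopically.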

[4] = system: preexisting xenografted melanoma tumors; test: Xenograft tumor growth and body weight, UACC 903 or 1205 Lu; format: in vivo, Athymic Nude-Foxn1nu mice
Summary of the method: as §4

UACC 903 melanoma cells = test: Natural product library NPL-480 primary screen, MTS; format: cell-based, human; settings: 5 µmol/L, 24 hours, UACC 903, MTS
Summary of the method: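 UACC 903 cells plated at 5×10^3 per well in 96-well plates for 24 h. Each library compound, from 10 mM DMSO stocks, added at 5 µmol/L final for 24 h. Viability read by MTS. Screen run three times and averaged.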

pStat3 (Tyr705) = test: Western blot of size and time matched tumor lysates, pStat3; format: in vivo, nude mice; settings: days 11, 13 and 15, 7.5 mg/kg i.p. daily from day 6, versus DMSO
Summary of the method: as §5

UACC 903 tumors = test: Size and time matched tumors, Ki-67 immunohistochemistry; format: in vivo, nude mice; settings: day 11, UACC 903 tumors, 7.5 mg/kg i.p. daily from day 6
Summary of the method: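 Nude mice injected s.c. with 2.5×10^6 UACC 903 cells. From day 6, dosed i.p. daily to day 15 with DMSO vehicle or 7.5 mg/kg test compound. Size- and time-matched tumors harvested at days 11, 13 and 15 and immunostained with mouse anti-human Ki-67. Positive cells scored as % of total cells, ≥6 tumors, 4–6 fields each.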

normal cells = test: MTS cell viability, normal cells; format: cell-based, human; settings: read-out: average IC50, normal cells; average over normal cells
Summary of the method: as §1

[5] = system: UACC 903 and 1205 Lu cells; test: Cell cycle analysis, propidium iodide FACS; format: cell-based, human; settings: 24 hours leelamine treatment, propidium iodide stained UACC 903 and 1205 Lu cells
PC-3 = test: MTS cell viability, PC-3 prostate cancer; format: cell-based; settings: read-out: IC50, Other cancer types, 24 h
Summary of the method: as §2

LNCap = test: MTS cell viability, LNCap prostate cancer; format: cell-based; settings: read-out: IC50, Other cancer types, 24 h
Summary of the method: as §2

SW-480 = test: MTS cell viability, SW-480 colon cancer; format: cell-based; settings: read-out: IC50, Other cancer types, 24 h
Summary of the method: as §2

MAPK pathway = test: Western blot of pathway signaling, MAPK; format: cell-based, human; settings: 3 to 6 µmol/L for 3 to 24 hours, UACC 903 and 1205 Lu
Summary of the method: as §3

[6] = system: UACC 903 and 1205 Lu cells; test: Apo-ONE caspase-3/7 apoptosis assay; format: cell-based, human; settings: longer exposure
MCF-7 = test: MTS cell viability, MCF-7 breast cancer; format: cell-based; settings: read-out: IC50, Other cancer types, 24 h
Summary of the method: as §2

G-protein activity = settings: cited from earlier work
MDA-MB-231 = test: MTS cell viability, MDA-MB-231 breast cancer; format: cell-based; settings: read-out: IC50, Other cancer types, 24 h
Summary of the method: as §2

Compound: CCCS(=O)(=O)Nc1ccc(F)c(C(=O)c2c[nH]c3ncc(-c4ccc(Cl)cc4)cc23)c1F [Zelboraf]
- progression-free survival [1]: 6.2 months
- partial or complete anti-tumor response rate ([1]; patients having mutant V600EB-Raf, first 2-month treatment cycle): approximately 80%

Compound: CC(C)c1ccc2c(c1)CC[C@H]1[C@](C)(CN)CCC[C@]21C [leelamine, Dehydroabietylamine]
- fold more effective at inhibiting cultured melanoma cell survival than normal cells (melanoma cells; melanoma cells versus normal cells, average): 4.5 fold
- IC50 (melanoma cells; read-out: average IC50, cultured melanoma cells, average over melanoma cells): 2 µM
- binding to the cannabinoid receptor CB1 (cannabinoid receptor CB1): weakly binding
- IC50 (MiA PaCa-2): 4.69 ± 0.37 µM
- signaling through PI3K pathway (PI3K/Akt pathway): Decreased signaling
- IC50 (A-549): 8.81 ± 0.82 µM
- reduction of tumor volume [2]: 57%
- IC50 (HT-1080): 4.01 ± 0.27 µM
- signaling through STAT3 pathway (STAT3 pathway; 3 to 6 µmol/L for 3 to 24 hours): Decreased signaling
- time from which inhibition of STAT3 pathway occurred (STAT3 pathway; 3 to 6 µmol/L): ≥ 12 h
- active pAkt (Ser473) in tumor lysates (pAkt (Ser473)): decreased; also recorded: inhibition
- IC50 (HCT-116): 4.8 ± 0.5 µM
- IC50 (HT-29): 5.95 ± 1.23 µM
- reduction of tumor volume [3]: 61%
- blood markers of major organ function (ALP, ALT, AST, CK, CREA, GLU) (Toxicity assessment; after 22 days, 10 mg/kg): No significant differences; also recorded: negligible toxicity
- blood markers of major organ function (ALP, ALT, AST, CK, CREA, GLU) (Toxicity assessment; after 22 days, listed as Leelamine, 10 mg/kg): without affecting
- histological examination of H&E stained vital organ sections (cellular morphology or overall structure) (Toxicity assessment; 10 mg/kg, after 22 days, liver, spleen, kidney, intestine, lung, heart, 10 mg/kg): no change; also recorded: no differences
- body weights (Toxicity assessment; 5 or 10 mg/kg i.p. daily, 22 days): No significant difference
- inhibition of growth of preexisting xenografted melanoma tumors, average ([4]; average of UACC 903 and 1205 Lu xenografts, i.p. daily for 3 to 4 weeks): 60%
- animal body weight ([4]; xenograft-bearing nude mice, leelamine i.p. daily versus DMSO control): no significant differences
- decrease in cell viability (UACC 903 melanoma cells): approximately 95%
- pStat3 (Tyr705) in tumor lysates (pStat3 (Tyr705)): decreased; also recorded: inhibition
- reduction in proliferating cells (Ki-67) (UACC 903 tumors): 50%
- IC50 (normal cells): 9.3 µM
- cell cycle distribution [5]: increase in the sub-G0/G1 and G0/G1 cell populations, with a corresponding decrease in the S-phase population
- IC50 (PC-3): 5.41 ± 2.6 µM
- IC50 (LNCap): 10.9 ± 0.23 µM
- IC50 (SW-480): 1.55 ± 0.33 µM
- signaling through MAPK pathway (MAPK pathway): Decreased signaling
- increase in apoptosis [6]: 600%
- IC50 (MCF-7): 7.12 ± 1.3 µM
- stimulation of G-protein activity (G-protein activity): not stimulating
- IC50 (MDA-MB-231): 5.82 ± 0.87 µM
